Data taken from ChEMBL document CHEMBL2010797, “Exploring aigialomycin d and its analogues as protein kinase inhibitors for cancer targets” (ACS Med Chem Lett, 2011).

What was measured:
[1] = target: Cyclin-dependent kinase 2/cyclin A (Homo sapiens) (UniProt P24941+P20248+P78396); test: Inhibition of CDK2/cyclin A using 5-FAM-GGGPATPKKAKKL-COOH as substrate at 10 uM after 1 hr by IMAP assay; type: protein-complex assay
How it was run: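 IMAP fluorescence-polarization enzyme assay on CDK2/cyclin A, testing competition at the ATP site. Compounds tested at 10 μM, with purvalanol A at 1 μM as reference. Percent inhibition is the average ± SD of three independent experiments, or the mean of two for some compounds.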

[2] = target: T1, MAP kinase-interacting serine/threonine-protein kinase 2 (Homo sapiens, UniProt Q9HBH9); test: Inhibition of MNK2 using 5-FAM-TATKSGSTTKNRFVV-NH2 as substrate preincubated for 1 hr prior substrate addition measured after 2 hrs by IMAP assay
Target sequence in this assay (Q9HBH9 whole entry): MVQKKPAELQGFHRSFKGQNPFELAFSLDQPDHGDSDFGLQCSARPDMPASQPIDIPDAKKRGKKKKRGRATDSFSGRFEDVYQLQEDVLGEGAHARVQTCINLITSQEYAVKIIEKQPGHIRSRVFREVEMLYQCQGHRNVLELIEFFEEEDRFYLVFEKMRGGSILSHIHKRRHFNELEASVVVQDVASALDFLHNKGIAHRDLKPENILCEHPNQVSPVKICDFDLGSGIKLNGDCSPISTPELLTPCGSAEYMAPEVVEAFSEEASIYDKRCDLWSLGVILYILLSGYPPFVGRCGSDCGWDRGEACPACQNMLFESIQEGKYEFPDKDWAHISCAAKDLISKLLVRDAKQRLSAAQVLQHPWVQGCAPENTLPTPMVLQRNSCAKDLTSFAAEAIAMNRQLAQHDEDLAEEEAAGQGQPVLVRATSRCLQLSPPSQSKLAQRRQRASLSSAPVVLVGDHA

[3] = target: T1, MAP kinase-interacting serine/threonine-protein kinase 2; test: Inhibition of MNK2
Target sequence in this assay (Q9HBH9 whole entry): as above

[4] = target: Cyclin-dependent kinase 2/cyclin A (Homo sapiens, UniProt P24941); test: Inhibition of CDK2/cyclin A using 5-FAM-GGGPATPKKAKKL-COOH as substrate after 1 hr by IMAP assay; type: protein-complex assay
How it was run: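 IMAP fluorescence-polarization assay on CDK2/cyclin A. IC50 taken from dose–response curves, given as average ± SD of three independent experiments, or the mean of two for one compound.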

[5] = target: T2, Receptor-type tyrosine-protein kinase FLT3 (Homo sapiens, UniProt P36888); test: Inhibition of FLT3
T2 sequence (P36888 whole entry): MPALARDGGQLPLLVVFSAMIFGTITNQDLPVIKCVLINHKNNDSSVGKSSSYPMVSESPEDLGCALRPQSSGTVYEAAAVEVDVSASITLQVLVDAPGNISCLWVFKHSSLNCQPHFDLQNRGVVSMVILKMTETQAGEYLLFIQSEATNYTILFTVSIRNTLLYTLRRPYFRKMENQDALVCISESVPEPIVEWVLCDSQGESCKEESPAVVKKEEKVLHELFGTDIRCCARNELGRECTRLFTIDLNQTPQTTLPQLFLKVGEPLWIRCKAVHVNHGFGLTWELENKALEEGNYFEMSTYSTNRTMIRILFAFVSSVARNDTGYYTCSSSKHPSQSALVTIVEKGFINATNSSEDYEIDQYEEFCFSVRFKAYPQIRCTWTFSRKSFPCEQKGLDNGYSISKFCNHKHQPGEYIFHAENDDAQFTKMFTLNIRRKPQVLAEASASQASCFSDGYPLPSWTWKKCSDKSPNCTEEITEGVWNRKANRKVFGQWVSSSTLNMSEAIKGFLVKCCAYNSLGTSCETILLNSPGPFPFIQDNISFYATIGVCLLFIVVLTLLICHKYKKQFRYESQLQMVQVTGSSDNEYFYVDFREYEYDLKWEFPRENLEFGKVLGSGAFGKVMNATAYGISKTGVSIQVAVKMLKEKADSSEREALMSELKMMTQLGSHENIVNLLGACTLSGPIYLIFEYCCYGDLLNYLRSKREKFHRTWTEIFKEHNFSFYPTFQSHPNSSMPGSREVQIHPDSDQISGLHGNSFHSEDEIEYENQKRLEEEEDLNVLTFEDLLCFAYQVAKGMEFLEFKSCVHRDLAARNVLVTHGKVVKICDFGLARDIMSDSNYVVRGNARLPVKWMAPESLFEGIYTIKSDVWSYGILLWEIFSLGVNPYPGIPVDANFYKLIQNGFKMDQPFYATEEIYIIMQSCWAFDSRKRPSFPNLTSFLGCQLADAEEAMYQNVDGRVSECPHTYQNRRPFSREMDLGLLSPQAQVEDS

[6] = target: Cyclin-dependent kinase 1 (Homo sapiens, UniProt P06493); test: Inhibition of CDK1
Cyclin-dependent kinase 1, sequence (P06493 whole entry): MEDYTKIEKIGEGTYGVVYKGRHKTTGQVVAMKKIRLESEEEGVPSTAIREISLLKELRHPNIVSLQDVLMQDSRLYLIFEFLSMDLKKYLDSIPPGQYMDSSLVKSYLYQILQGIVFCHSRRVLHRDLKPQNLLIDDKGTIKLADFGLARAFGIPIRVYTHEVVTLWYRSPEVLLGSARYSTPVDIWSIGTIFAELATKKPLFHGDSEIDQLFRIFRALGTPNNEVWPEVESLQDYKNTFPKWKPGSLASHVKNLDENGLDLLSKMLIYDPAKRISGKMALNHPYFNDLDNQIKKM

[7] = target: T3, Serine/threonine-protein kinase PLK4 (Homo sapiens) (UniProt O00444); test: Inhibition of PLK4 assessed as enzyme activity at 10 uM relative to control; set-up: scale not given: the % may be the effect or the level left
T3 sequence (whole entry): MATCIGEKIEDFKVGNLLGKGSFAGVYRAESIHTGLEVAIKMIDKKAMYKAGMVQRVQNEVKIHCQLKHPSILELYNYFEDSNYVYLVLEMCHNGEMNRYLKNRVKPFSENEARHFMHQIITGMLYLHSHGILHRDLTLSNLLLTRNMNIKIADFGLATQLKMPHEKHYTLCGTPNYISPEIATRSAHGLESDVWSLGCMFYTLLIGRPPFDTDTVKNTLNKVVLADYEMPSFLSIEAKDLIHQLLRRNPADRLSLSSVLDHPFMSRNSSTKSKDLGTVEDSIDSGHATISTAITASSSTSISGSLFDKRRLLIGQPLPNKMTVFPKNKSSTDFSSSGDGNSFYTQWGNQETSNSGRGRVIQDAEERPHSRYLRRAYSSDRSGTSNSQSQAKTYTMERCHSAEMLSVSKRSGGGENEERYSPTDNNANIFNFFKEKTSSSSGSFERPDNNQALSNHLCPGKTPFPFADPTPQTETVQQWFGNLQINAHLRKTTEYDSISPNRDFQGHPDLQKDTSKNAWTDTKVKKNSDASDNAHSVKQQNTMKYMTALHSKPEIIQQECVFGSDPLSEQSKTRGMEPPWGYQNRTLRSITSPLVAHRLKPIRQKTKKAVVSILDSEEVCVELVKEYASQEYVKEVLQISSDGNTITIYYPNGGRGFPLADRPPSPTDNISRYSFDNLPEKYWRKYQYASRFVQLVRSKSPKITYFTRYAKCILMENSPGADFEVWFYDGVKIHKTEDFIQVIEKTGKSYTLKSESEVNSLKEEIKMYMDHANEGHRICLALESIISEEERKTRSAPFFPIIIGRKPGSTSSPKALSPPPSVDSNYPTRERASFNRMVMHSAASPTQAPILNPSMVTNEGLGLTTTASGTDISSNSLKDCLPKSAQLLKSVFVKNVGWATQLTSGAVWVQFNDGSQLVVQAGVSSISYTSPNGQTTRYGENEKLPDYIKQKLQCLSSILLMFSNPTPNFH
How it was run: (§1)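 Single-point test at 10 μM in a 96-kinase screening panel. Reported as % of a DMSO negative control, where a lower value means stronger inhibition.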

[8] = target: Cyclin-dependent kinase 5 (Homo sapiens, UniProt Q00535); test: Inhibition of CDK5
Cyclin-dependent kinase 5, sequence (Q00535 whole entry): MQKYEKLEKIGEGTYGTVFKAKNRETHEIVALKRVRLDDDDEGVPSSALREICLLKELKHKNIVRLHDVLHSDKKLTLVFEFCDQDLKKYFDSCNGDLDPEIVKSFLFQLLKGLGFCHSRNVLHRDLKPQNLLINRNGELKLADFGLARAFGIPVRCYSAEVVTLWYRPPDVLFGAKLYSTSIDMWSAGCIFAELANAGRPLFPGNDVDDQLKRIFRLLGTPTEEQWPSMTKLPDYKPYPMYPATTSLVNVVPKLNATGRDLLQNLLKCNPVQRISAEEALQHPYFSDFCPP

[9] = target: T4, Tyrosine-protein kinase receptor UFO (Homo sapiens, UniProt P30530); test: Inhibition of AXL
T4 sequence (P30530 whole entry): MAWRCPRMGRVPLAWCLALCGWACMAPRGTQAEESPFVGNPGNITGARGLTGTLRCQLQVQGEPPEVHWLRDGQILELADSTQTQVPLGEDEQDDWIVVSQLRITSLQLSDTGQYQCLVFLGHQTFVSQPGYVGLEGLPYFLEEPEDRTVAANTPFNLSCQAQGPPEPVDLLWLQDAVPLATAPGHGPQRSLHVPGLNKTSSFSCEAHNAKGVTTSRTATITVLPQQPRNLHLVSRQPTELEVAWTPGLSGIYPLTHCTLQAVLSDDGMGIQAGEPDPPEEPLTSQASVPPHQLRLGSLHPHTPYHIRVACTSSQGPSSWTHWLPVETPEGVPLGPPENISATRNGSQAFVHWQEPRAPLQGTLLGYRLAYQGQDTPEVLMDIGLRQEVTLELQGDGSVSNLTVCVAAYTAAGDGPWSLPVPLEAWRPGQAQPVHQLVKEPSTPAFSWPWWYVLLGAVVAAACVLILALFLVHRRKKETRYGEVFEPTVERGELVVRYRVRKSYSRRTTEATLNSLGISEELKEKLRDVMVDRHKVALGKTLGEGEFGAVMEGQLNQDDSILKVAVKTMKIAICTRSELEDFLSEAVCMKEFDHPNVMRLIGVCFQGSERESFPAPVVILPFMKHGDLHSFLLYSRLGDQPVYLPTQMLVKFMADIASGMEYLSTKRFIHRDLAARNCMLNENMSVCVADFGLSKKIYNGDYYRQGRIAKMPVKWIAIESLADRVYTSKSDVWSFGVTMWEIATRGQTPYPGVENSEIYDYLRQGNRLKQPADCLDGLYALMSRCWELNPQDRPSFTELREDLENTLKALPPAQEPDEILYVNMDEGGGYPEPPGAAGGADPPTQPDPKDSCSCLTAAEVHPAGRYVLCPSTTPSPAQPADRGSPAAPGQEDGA

[10] = target: T5, Protein kinase C epsilon type (Homo sapiens) (UniProt Q02156); test: Inhibition of PRKCE assessed as enzyme activity at 10 uM relative to control; set-up: scale not given: the % may be the effect or the level left; how it was run: as §1
T5 sequence (whole entry): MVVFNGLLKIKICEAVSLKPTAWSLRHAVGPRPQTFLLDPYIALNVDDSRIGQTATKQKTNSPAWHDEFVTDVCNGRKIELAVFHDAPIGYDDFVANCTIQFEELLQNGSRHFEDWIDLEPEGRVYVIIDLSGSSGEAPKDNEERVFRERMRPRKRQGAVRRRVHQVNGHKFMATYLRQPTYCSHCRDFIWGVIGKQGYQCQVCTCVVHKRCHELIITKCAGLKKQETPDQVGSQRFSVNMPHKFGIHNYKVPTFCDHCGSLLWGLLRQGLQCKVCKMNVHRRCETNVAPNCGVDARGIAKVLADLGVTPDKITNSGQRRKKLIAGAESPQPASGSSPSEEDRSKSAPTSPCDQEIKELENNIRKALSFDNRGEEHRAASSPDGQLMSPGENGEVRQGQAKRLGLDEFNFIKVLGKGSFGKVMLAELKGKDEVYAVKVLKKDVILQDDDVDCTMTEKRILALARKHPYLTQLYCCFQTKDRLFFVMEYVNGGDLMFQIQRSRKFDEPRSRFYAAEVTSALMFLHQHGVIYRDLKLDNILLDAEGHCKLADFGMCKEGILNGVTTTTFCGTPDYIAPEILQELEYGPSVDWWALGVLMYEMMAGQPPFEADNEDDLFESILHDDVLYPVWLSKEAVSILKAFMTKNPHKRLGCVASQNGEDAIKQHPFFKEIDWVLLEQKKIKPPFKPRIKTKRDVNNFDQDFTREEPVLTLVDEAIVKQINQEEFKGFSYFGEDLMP

[11] = target: MAP kinase-interacting serine/threonine-protein kinase 1 (Homo sapiens, UniProt Q9BUB5); test: Inhibition of MNK1
MAP kinase-interacting serine/threonine-protein kinase 1, sequence (Q9BUB5 whole entry): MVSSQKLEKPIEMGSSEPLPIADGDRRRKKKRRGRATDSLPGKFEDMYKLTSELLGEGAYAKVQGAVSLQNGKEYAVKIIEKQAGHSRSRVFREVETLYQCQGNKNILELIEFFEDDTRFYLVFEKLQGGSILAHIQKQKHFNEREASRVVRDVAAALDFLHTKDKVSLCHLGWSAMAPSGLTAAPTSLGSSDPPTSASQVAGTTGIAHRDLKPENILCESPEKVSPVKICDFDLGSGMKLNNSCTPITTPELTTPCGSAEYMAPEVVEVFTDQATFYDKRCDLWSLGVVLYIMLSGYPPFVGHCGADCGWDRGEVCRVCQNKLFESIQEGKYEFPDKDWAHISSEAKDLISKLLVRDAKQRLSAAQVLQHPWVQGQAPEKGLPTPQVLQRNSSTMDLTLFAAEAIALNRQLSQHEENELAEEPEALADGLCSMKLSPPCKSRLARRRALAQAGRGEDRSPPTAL

[12] = target: T1, MAP kinase-interacting serine/threonine-protein kinase 2; test: Inhibition of MNK2 assessed as enzyme activity at 10 uM relative to control; set-up: scale not given: the % may be the effect or the level left; how it was run: as §1
Target sequence in this assay (Q9HBH9 whole entry, looked up): as the sequence (Q9HBH9 whole entry) above

[13] = target: T6, Protein kinase C epsilon type (Homo sapiens, UniProt Q02156); test: Inhibition of PRKCE
T6 sequence (Q02156 whole entry): T5 sequence (whole entry)

[14] = target: T7, Serine/threonine-protein kinase PLK4 (Homo sapiens, UniProt O00444); test: Inhibition of PLK4
T7 sequence (O00444 whole entry): T3 sequence (whole entry)

[15] = target: Tyrosine-protein kinase receptor UFO (Homo sapiens) (UniProt P30530); test: Inhibition of AXL assessed as enzyme activity at 10 uM relative to control; set-up: scale not given: the % may be the effect or the level left; how it was run: as §1
[16] = target: Receptor-type tyrosine-protein kinase FLT3 (Homo sapiens) (UniProt P36888); test: Inhibition of FLT3 assessed as enzyme activity at 10 uM relative to control; set-up: scale not given: the % may be the effect or the level left; how it was run: as §1

SMILES	inhibition [1] [%]	IC50 [2] [µM]	other results
COc1cc(O)cc2c1C(=O)O[C@@H](C)C/C=C/[C@@H](O)[C@@H](O)CC/C=C/2	17	> 10	
C[C@H]1CCC[C@@H](O)[C@@H](O)CC/C=C/c2cc(O)cc(O)c2C(=O)O1	25	1.35	
C[C@H]1C/C=C/[C@@H](O)[C@@H](O)CC/C=C/c2cc(O)cc(O)c2C(=O)O1 [AIGIALOMYCIN D]	55	0.45	Kd [3]: 0.16 µM; IC50 [4]: 21 µM; Kd [5]: 0.3 µM; IC50 [6]: 6 µM; Activity [7]: 9.6%; IC50 [8]: 6 µM; Kd [9]: 1 µM; Activity [10]: 7.2%; IC50 [11]: 40 µM; Activity [12]: 0.15%; Kd [13]: 12 µM; Kd [14]: 0.26 µM; Activity [15]: 4.7%; Activity [16]: 7.1%
C[C@H]1CCC[C@@H](O)[C@@H](O)CCC(O)Cc2cc(O)cc(O)c2C(=O)O1 (mixture of isomers)	6	> 10	
COc1cc2c(c(OC)c1)C(=O)O[C@@H](C)C/C=C/[C@@H](O)[C@@H](O)CC/C=C/2	13	> 10	
O=C1OCC/C=C/[C@@H](O)[C@@H](O)CC/C=C/c2cc(O)cc(O)c21	38	> 10	
C[C@H]1C/C=C/[C@@H](O)[C@@H](O)CCC(O)Cc2cc(O)cc(O)c2C(=O)O1 (mixture of isomers)	8	> 10	
C[C@@H]1C/C=C/[C@@H](O)[C@@H](O)CC/C=C/c2cc(O)cc(O)c2C(=O)O1	64	> 10	IC50 [4]: 19 µM
C[C@H]1C/C=C/[C@@H](O)[C@@H](O)CCC(=O)Cc2cc(O)cc(O)c2C(=O)O1	21	> 10	
C[C@H]1C/C=C/[C@H]2OC(C)(C)O[C@H]2CC/C=C/c2cc(O)cc(O)c2C(=O)O1	19	0.58	
